Data on two compounds can be found in ChEMBL document CHEMBL4376860, “Discovery of Novel Dual Poly(ADP-ribose)polymerase and Phosphoinositide 3-Kinase Inhibitors as a Promising Strategy for Cancer Therapy” (J Med Chem, 2020).

Calls of active or inactive are those of the source. No cut-off for these calls is given here. Some results are limits rather than exact numbers.

The test system of one series is A549. In words: cells. The settings on record: Homo sapiens, A549, 168 h, read-out: pIC50 (converted).
The subject of another series is Ramos. In words: cells. Conditions: Homo sapiens, 168 h, read-out: pIC50 (converted).
The subject of series [1] is MDA-MB-468. In words: Inhibition of PI3K in human MDA-MB-468 cells assessed as reduction in RAD51 foci formation at 1 uM measured after 72 hrs in presence of PARP inhibitor olaparib by DAPI staining based immunofluorescence microscopic analysis. The class given is cell-based. The method, boiled down: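 RAD51 foci in MDA-MB-468 cells on coverslips after 72 h drug exposure. Cells fixed (3% formaldehyde), permeabilized (0.1% Triton X-100), blocked in 10% FBS/PBS, incubated overnight at 4 °C with rabbit anti-RAD51 polyclonal, then secondary antibody plus DAPI. Foci and percent positive cells (>5 foci per cell) counted from about 200 cells. Mean ± SD of three independent experiments.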

Series [2] is described as follows: Toxicity in BALB/c mouse xenografted with human MDA-MB-468 cells assessed as mortality at 50 mg/kg, ip administered every 2 days for 34 days in presence of PARP inhibitor olaparib. It counts as organism-based. The settings on record: in vivo. In a few lines: (§1)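 Nude mice bearing subcutaneous right-flank MDA-MB-468 tumours (2 × 10^6 exponential-phase cells implanted). Randomised at about 100 mm³ tumour volume; 6 mice per group. Dosed ip every 2 days for 34 days. Vehicle controls received PBS with 5% DMSO. Body weight and tumour size recorded every 2 days; tumour volume calculated as ab²/2 from caliper diameters.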

In series [3] the test system is MDA-MB-468. The series is described as follows: Induction of DNA damage in human MDA-MB-468 cells at 1 uM measured after 72 hrs in presence of PARP inhibitor olaparib by comet assay. The class given is functional, cell-based. The method, boiled down: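 MDA-MB-468 cells treated for 72 h, harvested and run in a neutral comet assay. Ethidium bromide staining after electrophoresis. About 200 cell images per group analysed with CASP. DNA damage scored as tail intensity (percentage DNA in tail) and olive tail moment. Mean ± SD of three independent experiments.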

The subject of series [4] is MDA-MB-468. The series is described as follows: Inhibition of PI3K in human MDA-MB-468 cells assessed as reduction in BRCA1 mRNA level at 1 uM in presence of PARP inhibitor olaparib by Trizol reagent-based RT-PCR analysis. It counts as cell-based. The method, boiled down:
(§2)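 Total RNA from treated MDA-MB-468 cells extracted with TRIzol. BRCA1 or BRCA2 mRNA quantified by real-time PCR with GAPDH as internal control. Results given as fold change relative to the internal control. Mean ± SD of three independent experiments.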

Series [5] deals with MDA-MB-468. In words: cells. The settings on record: Homo sapiens, MDA-MB-468, 168 h, read-out: pIC50 (converted).
For series [6], the system named is MDA-MB-468. The series is described as follows: Inhibition of PI3K in human MDA-MB-468 cells assessed as reduction in BRCA2 mRNA level at 1 uM in presence of PARP inhibitor olaparib by Trizol reagent-based RT-PCR analysis. It counts as cell-based. In a few lines: as §2
The test system of the next series is BXPC-3. The series is described as follows: cells. The settings on record: Homo sapiens, BXPC-3, 168 h, read-out: pIC50 (converted).
For series [7], the system named is HCT-116. The series is described as follows: cells. Conditions: Homo sapiens, HCT-116, 168 h, read-out: pIC50 (converted).
Another series concerns DU-145. The series is described as follows: cells. Conditions: Homo sapiens, DU-145, 168 h, read-out: pIC50 (converted).
Series [8] has as its system MDA-MB-468. In words: Induction of apoptosis in human MDA-MB-468 cells assessed as necrotic cells at 1 uM measured after 72 hrs in presence of PARP inhibitor olaparib by Annexin V-FITC/propidium iodide staining based flow cytometry (reference value: 0.13%). The class given is functional. A general note: In flow cytometry, cells or beads pass a laser one at a time.
Another series has as its system SW-620. In words: cells. Conditions: Homo sapiens, SW-620, 168 h, read-out: pIC50 (converted).
The subject of series [9] is MDA-MB-468. In words: Induction of apoptosis in human MDA-MB-468 cells xenografted in BALB/c mouse assessed as increase in cleaved PARP expression at 50 mg/kg, ip administered every 2 days for 34 days measured post last dose by Western blot analysis. The class given is functional, organism-based. Background: A xenograft is tissue or cells of one species grown in another, often human tumour cells in immunodeficient mice.

Series [10] deals with Phosphatidylinositol 4,5-bisphosphate 3-kinase catalytic subunit delta isoform (Homo sapiens, UniProt O00329). The series is described as follows: Inhibition of PI3Kdelta (unknown origin) using PIP2 as substrate measured after 2 hrs by ADP-glo plus luminescence assay. In a few lines: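 ADP-Glo Plus luminescence assay in 50 µL of 10 mM Tris-HCl pH 7.5 with 25 µM ATP, 9.75 µM PIP2, 4 mM MgCl2, 50 mM NaCl, 0.05% Chaps, 1 mM DTT, 5% glycerol and 2% DMSO. Enzyme: PI3Kα and β at 60 ng/mL, δ at 45 ng/mL. Ten-point 3-fold dilutions from 1 µM. Incubation at room temperature for 1 h (α, β) or 2 h (δ). IC50 by nonlinear regression.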

Series [11] deals with Mus musculus. In words: In vivo inhibition of PI3K in BALB/c mouse xenografted with human MDA-MB-468 cells assessed as reduction in BRCA1 expression at 50 mg/kg, ip administered every 2 days for 34 days measured post-last dose by Western blot analysis. It counts as functional, organism-based.
Series [12] in a line: Toxicity in BALB/c mouse xenografted with human MDA-MB-468 cells assessed as mortality at 50 mg/kg, ip administered every 2 days for 34 days. The class given is organism-based. Conditions: in vivo. The method, boiled down:
as §1

In series [13] the test system is HCT-116. The series is described as follows: Potency index, ratio of BKM120 IC50 to test compound IC50 for antiproliferative activity against human HCT116 cells. It counts as functional.
The test system of series [14] is Mus musculus. The series is described as follows: In vivo inhibition of PI3K in BALB/c mouse xenografted with human MDA-MB-468 cells assessed as reduction in AKT phosphorylation at S473 residue at 50 mg/kg, ip administered every 2 days for 34 days measured post-last dose by Western blot analysis. It counts as functional, organism-based.
Series [15] relates to MDA-MB-468. In words: Activation of ERK in human MDA-MB-468 cells assessed as increase in ERK autophosphorylation at T202 residue at 1 uM measured after 6 to 72 hrs by Western blot analysis. It counts as cell-based. The method, boiled down:
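MDA-MB-468 cells seeded in six-well plates, incubated overnight, then treated for 6 h, with 1‰ (v/v) DMSO medium as control. Lysates cleared at 4 °C, protein quantified by BCA, resolved by 8-12% SDS-PAGE and transferred to PVDF. Membranes blocked in 5% BSA/TBST, probed with primary antibodies (pERK-Thr202, total ERK, cleaved PARP, β-actin) and HRP secondary. ECL detection, band densitometry.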

Series [16] has as its system MDA-MB-468. In words: Antitumor activity against human MDA-MB-468 cells xenografted in BALB/c mouse assessed as tumor growth inhibition at 50 mg/kg, ip administered every 2 days for 34 days and measured at 2 days interval during compound dosing relative to control. The class given is functional. Conditions: MDA-MB-468, ip, read-out: TGI.
Series [17] has as its system Mus musculus. The series is described as follows: In vivo activation of ERK in BALB/c mouse xenografted with human MDA-MB-468 cells assessed as increase in ERK autophosphorylation at T202 residue at 50 mg/kg, ip administered every 2 days for 34 days measured post-last dose by Western blot analysis. It counts as functional, organism-based.

Chain of Phosphatidylinositol 4,5-bisphosphate 3-kinase catalytic subunit delta isoform (O00329 whole entry, canonical isoform): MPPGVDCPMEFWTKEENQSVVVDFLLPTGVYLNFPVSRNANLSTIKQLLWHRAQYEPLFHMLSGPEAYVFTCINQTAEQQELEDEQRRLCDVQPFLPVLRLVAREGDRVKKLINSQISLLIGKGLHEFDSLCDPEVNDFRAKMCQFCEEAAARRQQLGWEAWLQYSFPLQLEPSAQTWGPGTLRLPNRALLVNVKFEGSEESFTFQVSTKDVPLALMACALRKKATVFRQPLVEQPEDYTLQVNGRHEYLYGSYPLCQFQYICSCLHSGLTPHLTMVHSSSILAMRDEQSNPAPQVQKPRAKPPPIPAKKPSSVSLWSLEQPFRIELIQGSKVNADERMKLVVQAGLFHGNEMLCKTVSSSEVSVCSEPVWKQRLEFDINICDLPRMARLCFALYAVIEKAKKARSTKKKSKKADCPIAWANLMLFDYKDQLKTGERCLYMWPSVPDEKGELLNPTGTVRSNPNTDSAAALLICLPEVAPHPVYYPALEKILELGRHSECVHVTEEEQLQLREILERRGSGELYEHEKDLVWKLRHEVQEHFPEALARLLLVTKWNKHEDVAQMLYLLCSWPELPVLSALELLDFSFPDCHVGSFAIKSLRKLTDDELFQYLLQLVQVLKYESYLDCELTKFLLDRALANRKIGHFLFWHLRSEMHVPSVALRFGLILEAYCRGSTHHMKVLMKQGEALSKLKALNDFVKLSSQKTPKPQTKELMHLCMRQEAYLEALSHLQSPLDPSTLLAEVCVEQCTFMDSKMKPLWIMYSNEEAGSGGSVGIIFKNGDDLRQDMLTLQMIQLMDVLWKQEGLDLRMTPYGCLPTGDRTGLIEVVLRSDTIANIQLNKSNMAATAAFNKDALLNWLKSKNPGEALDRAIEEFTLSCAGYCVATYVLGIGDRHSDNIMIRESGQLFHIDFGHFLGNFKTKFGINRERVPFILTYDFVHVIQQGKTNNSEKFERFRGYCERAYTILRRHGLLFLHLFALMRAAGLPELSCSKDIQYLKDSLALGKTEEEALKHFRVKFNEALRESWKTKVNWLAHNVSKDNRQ

Turning to `Nc1cc(C(F)(F)F)c(-c2cc(N3CCOCC3)nc(N3CCOCC3)n2)cn1` [BUPARLISIB], the IC50 is 646 nM in the series on A549; 1170 nM with Ramos; 1290 nM with MDA-MB-468 [5]; 2450 nM with BXPC-3; 1230 nM in the series with HCT-116 [7]; 1170 nM in the series on DU-145. Moreover, in the series on SW-620, the IC50 was 3240 nM. The inhibition entry in the series on MDA-MB-468 [1], with MDA-MB-468 [4] and with MDA-MB-468 [6] was “Active” each time. Moreover, the Activity result in series [2] is reported as “Non-Toxic”; in the series on MDA-MB-468 [8], 1.48%. Also, in the series on MDA-MB-468 [3], the result was Active.
As for `Nc1cc(C(F)(F)F)c(-c2nc3c(c(N4CCOCC4)n2)CCN(C(=O)c2cc(Cc4n[nH]c(=O)c5ccccc45)ccc2F)C3)cn1`, the result in the series with MDA-MB-468 [9], with MDA-MB-468 [15] and in the series on Mus musculus [17] was Active. In series [10], the IC50 was 7.41 nM. In addition, the inhibition result in the series with Mus musculus [11] and with Mus musculus [14] was “Active” in each case. Besides, the Activity entry in series [12] is given as “Non-Toxic”. Also, in the series on HCT-116 [13], the “Ratio IC50” value is “>=4”. Moreover, the inhibition in vivo at 50 mg/kg in the series on MDA-MB-468 [16] came out at 73.4%.
